This is an account of results in ChEMBL document CHEMBL4196179, “Synthesis and Pharmacological Evaluation of Noscapine-Inspired 5-Substituted Tetrahydroisoquinolines as Cytotoxic Agents” (J Med Chem, 2018).

One test concerns PANC-1. The experiment in a line: Cell cycle arrest in human PANC1 cells assessed as increase in accumulation at G2/M phase at 10 uM after 18 hrs by Hoechst 33342 staining based FACS analysis relative to control. The format is functional. The method in brief: (§1)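 Cells seeded 48 h beforehand, treated 18 h with test compounds at 10 µM or vincristine at 100 nM, then trypsinised and stained with Hoechst 33342 for 60 min; FACS read at 450 nm; % G2/M increase calculated relative to 0.1% DMSO vehicle; mean ± SEM of three independent experiments.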
On the technique in general: In flow cytometry, cells or beads pass a laser one at a time.

For a further test, the system named is MCF7. The test is described as follows: Cell cycle arrest in human MCF7 cells assessed as increase in accumulation at G2/M phase at 10 uM after 18 hrs by Hoechst 33342 staining based FACS analysis relative to control. The format is functional. The method in brief:
as §1

The species entered for a further test is Homo sapiens. The experiment in a line: Binding affinity to recombinant P-gp cys-less mutant (unknown origin) in proteoliposomes assessed as increase in ATP hydrolysis rate at 10^-9 to 10^-4 M after 40 mins by colorimetric assay relative to basal control. The method in brief:
(§2)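 P-gp expressed in High-Five insect cells via recombinant baculovirus, IMAC-purified and reconstituted into proteoliposomes; 0.1-0.5 µg incubated with 2 mM ATP and drug at 10^-9 to 10^-4 M for 40 min at 37 °C; liberated Pi measured colorimetrically; EC50 and extent of stimulation from dose-response fit against drug-free basal activity.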

The subject of a further test is NCI/ADR-RES. The test is described as follows: Inhibition of P-gp in human NCI/ADR-RES cells assessed as rate of calcein-AM accumulation at 1 uM by fluorescence assay. The format is cell-based. The method in brief: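 Cells seeded at 2 × 10^3/well and grown 2 d, washed and placed in HBSS; test compound added at 2X in HBSS with DMSO ≤1% final, then calcein-AM at 1 µM final; intracellular fluorescence followed over time, rate taken as slope from linear regression.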

Test [1] in a line: Binding affinity to recombinant P-gp cys-less mutant (unknown origin) in proteoliposomes assessed as increase in ATP hydrolysis rate after 40 mins by colorimetric assay. Set-up: species or system Homo sapiens. The procedure, abridged:
as §2

The species entered for another test is Sus scrofa. The experiment in a line: Stabilization of pig tubulin assessed as Vmax of tubulin polymerization at 10 uM after 60 mins turbidimetric analysis (reference value: 27 +/- 2 milliOD/min).

Turning to `CCNC(=O)N1CCc2c(Br)c3c(c(OC)c2C1c1ccccc1)OCO3` (centres undefined), the Activity in the test with PANC-1 is listed as -2%; in the test with MCF7, 6%.

As to `COc1ccc(CC2c3c(c(Br)c4c(c3OC)OCO4)CCN2C)cc1` (centres undefined), the results for the Activity in the test on PANC-1 and with MCF7 were 226% and 180%, respectively.

In the case of `CCNC(=O)N1CCc2c(Br)c3c(c(OC)c2C1c1cc(OC)c(OC)c(OC)c1)OCO3` (centres undefined), the results for the Activity with PANC-1 and in the test with MCF7 were 2% and 3%, respectively.

In the case of `COc1ccc2c(c1OC)CC1c3c(c(Br)c4c(c3OC)OCO4)CCN1C2` (centres undefined), the Activity with PANC-1 turned out to be 9%; in the test on MCF7, 28%.

For `COc1c2c(c(Br)c3c1C(c1ccccc1)N(C)CC3)OCO2` (centres undefined), the figures for the Activity with PANC-1 and with MCF7 were -7% and 18%, respectively.

Turning to `CCNC(=O)N1CCc2c(Br)c3c(c(OC)c2C1Cc1ccc(OC)c(OC)c1)OCO3` (centres undefined), the Activity in the test with PANC-1 is listed as -10%; with MCF7, 12%.

As for `COc1ccc(C2c3c(c(Br)c4c(c3OC)OCO4)CCN2C)cc1` (centres undefined), the Activity with PANC-1 is given as 26%; with MCF7 it was 23%.

Take `CCNC(=O)N1CCc2c(Br)c3c(c(OC)c2C1c1cccc(OC)c1OC)OCO3` (centres undefined): the Activity in the test with PANC-1 stood at 14%; in the test on MCF7, 19%.

Consider `COc1ccc(CC2c3c(c(Br)c4c(c3OC)OCO4)CCN2C)cc1OC` (centres undefined), for which the Activity stood at 0% in the test on PANC-1 and 19% in the test on MCF7.

For `COc1c2c(c(Br)c3c1C(Cc1ccccc1)N(C)CC3)OCO2` (centres undefined), the Activity with PANC-1 was 13%; in the test with MCF7, 9%.

`CCNC(=O)N1CCc2c(Br)c3c(c(OC)c2C1Cc1ccccc1)OCO3` (centres undefined): the results for the Activity in the test on PANC-1 and in the test with MCF7 were -8% and 1%, respectively.

With `COc1ccc(C2c3c(c(Br)c4c(c3OC)OCO4)CCN2C)cc1OC` (centres undefined), the Activity in the test on PANC-1 came out at 8%; in the test with MCF7, 20%.

As to `CCNC(=O)N1CCc2c(Br)c3c(c(OC)c2C1Cc1cc(OC)c(OC)c(OC)c1)OCO3` (centres undefined), the figures for the Activity with PANC-1 and in the test with MCF7 were -4% and 5%, respectively.

`COc1cc(C2c3c(c(Br)c4c(c3OC)OCO4)CCN2C)cc(OC)c1OC` (centres undefined): the Activity with PANC-1 turned out to be 12%; with MCF7, 48%.

With `CCNC(=O)N1CCc2c(Br)c3c(c(OC)c2C1Cc1cccc(OC)c1OC)OCO3` (centres undefined), the Activity in the test on PANC-1 is reported as 28%; in the test on MCF7 it was 11%.

Consider `COc1cccc(CC2c3c(c(Br)c4c(c3OC)OCO4)CCN2C)c1OC` (centres undefined), for which the Activity in the test on PANC-1 is listed as 8%; in the test on MCF7, 32%.

Regarding `CCNC(=O)N1CCc2c(Br)c3c(c(OC)c2C1c1ccc(OC)c(OC)c1)OCO3` (centres undefined), the Activity with PANC-1 was 11%; with MCF7, -6%.

Turning to `COc1cccc(C2c3c(c(Br)c4c(c3OC)OCO4)CCN2C)c1OC` (centres undefined), the figures for the Activity in the test with PANC-1 and in the test on MCF7 were 16% and 29%, respectively.

In the case of `COc1cc(CC2c3c(c(Br)c4c(c3OC)OCO4)CCN2C)cc(OC)c1OC` (centres undefined), the Activity is recorded as -1% with PANC-1 and -8% with MCF7.

In the case of `CCNC(=O)N1CCc2c(Br)c3c(c(OC)c2C1c1ccc(OC)cc1)OCO3` (centres undefined), the Activity in the test with PANC-1 came to 21%; with MCF7, 18%.

The term EC50 denotes the concentration at which the effect is half-maximal. Turning to `COC(=O)C1=C(C)NC(C)=C(C(=O)OCCN(C)Cc2ccccc2)C1c1cccc([N+](=O)[O-])c1` (centres undefined) [NICARDIPINE], the fold change (FC) in the test filed under Homo sapiens was found to be 13.6. In the test on NCI/ADR-RES, the Activity was 107 RFU/min. Besides, the EC50 in test [1] is 4.7 µM.

As to `CC(=O)O[C@H]1C(=O)[C@@]2(C)[C@H]([C@H](OC(=O)c3ccccc3)[C@]3(O)C[C@H](OC(=O)[C@H](O)[C@@H](NC(=O)c4ccccc4)c4ccccc4)C(C)=C1C3(C)C)[C@]1(OC(C)=O)CO[C@@H]1C[C@@H]2O`, in the test filed under Sus scrofa, the Vmax (milli optical density/minute) is 76.
